Source: ChEMBL document CHEMBL1145786, “Synthesis and structure-activity relationship of alpha-sulfonylhydroxamic acids as novel, orally active matrix metalloproteinase inhibitors for the treatment of osteoarthritis” (J Med Chem, 2003)

Columns and labels:
[1] = target: T1, Matrix metalloproteinase-9 (Homo sapiens, UniProt P14780); assay: In vitro inhibition of matrix metalloprotease-9
Procedure, shortened: (§1)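 Each inhibitor concentration tested in triplicate. IC50 derived from a four-parameter logistic fit of the data within a single experiment, and the reported value is the mean of the triplicate values.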

[2] = target: T2, Disintegrin and metalloproteinase domain-containing protein 17 (Homo sapiens, UniProt P78536); assay: Inhibition of Tumor necrosis factor alpha converting enzyme
T2 sequence (P78536 whole entry, the tested form may be a part): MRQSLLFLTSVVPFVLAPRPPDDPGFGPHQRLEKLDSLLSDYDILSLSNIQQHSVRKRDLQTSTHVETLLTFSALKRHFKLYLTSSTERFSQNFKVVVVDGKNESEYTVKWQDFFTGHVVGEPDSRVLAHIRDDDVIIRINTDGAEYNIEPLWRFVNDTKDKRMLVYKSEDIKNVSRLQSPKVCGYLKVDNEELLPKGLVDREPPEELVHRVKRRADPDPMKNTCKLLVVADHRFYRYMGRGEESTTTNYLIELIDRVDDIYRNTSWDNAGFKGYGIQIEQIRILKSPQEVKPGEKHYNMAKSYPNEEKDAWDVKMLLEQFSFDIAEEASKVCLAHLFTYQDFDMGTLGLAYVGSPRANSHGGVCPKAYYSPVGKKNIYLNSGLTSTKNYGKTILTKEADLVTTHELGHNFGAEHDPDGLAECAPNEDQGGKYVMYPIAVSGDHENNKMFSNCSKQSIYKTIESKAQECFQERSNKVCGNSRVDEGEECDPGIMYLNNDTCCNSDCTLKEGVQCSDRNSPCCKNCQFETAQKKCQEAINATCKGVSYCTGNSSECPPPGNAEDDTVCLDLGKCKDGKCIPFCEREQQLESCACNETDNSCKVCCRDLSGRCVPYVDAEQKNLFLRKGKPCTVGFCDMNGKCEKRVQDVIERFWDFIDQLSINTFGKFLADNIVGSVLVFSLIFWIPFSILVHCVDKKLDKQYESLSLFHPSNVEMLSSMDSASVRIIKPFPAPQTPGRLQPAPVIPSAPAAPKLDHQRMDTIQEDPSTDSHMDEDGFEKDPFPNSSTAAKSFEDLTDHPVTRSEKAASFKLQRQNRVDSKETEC

Interstitial collagenase [3] = target: T3, Interstitial collagenase (Homo sapiens, UniProt P03956); assay: In vitro inhibition of matrix metalloprotease-1
T3 sequence (P03956 whole entry): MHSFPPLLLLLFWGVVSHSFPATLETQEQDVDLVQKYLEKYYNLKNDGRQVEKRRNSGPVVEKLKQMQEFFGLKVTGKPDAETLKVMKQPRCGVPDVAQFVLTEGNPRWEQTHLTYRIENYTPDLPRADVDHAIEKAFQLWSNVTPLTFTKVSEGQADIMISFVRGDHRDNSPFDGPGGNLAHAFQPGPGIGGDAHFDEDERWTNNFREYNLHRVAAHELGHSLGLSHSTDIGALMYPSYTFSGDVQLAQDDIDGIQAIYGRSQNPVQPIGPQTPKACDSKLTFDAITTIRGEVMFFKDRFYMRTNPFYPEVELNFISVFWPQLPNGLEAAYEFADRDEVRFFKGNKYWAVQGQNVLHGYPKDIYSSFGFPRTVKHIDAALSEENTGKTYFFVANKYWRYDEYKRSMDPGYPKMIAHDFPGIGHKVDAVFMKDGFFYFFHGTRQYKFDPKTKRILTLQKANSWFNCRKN

Collagenase 3 [4] = target: T4, Collagenase 3 (Homo sapiens, UniProt P45452); assay: In vitro inhibition of matrix metalloprotease-13
[5] = target: T2, Disintegrin and metalloproteinase domain-containing protein 17; assay: In vitro inhibition against tumor necrosis factor alpha converting enzyme at 10 uM concentration
Procedure, shortened: (§2)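 Single-point enzyme inhibition at 10 µM inhibitor, reported as percent inhibition. Full dose-response curves were run only where inhibition reached at least 60% at 10 µM.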

Mus musculus [6] = assay: Compound was tested in vivo for inhibition using dialysis implant data, value expressed relative to activity of CGS-27023 at dose 25 mg/kg(po) (73 +/-4); format: functional
Procedure, shortened: (§3)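 Groups of mice dosed orally at 25 mg/kg with drug or vehicle carrying an implanted enzyme-containing dialysis bag. After 1 h of exposure, bag retrieved, and enzyme activity inside measured spectrophotometrically against bags from vehicle-treated mice. Percent inhibition expressed relative to CGS-27023 (set as 1) run as standard.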

Mus musculus [7] = assay: Compound was tested in vivo for inhibition using dialysis implant, value expressed relative to activity of CGS-27023 at dose 25 mg/kg(po) (66 +/- 4); format: functional; procedure, shortened: as §3
Rattus norvegicus = assay: Compound was tested in vivo for inhibition in rat sponge-wrapped cartilage model, value expressed relative to activity of CGS-27023 at dose 25 mg/kg (p.o.) in (52+/-4); format: functional; settings: route oral
Procedure, shortened: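 Oral dosing at 25 mg/kg once daily for 3 weeks, with CGS-27023 as comparator. Read-out was percent inhibition of degradation of bovine cartilage in the sponge-wrapped implant.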

[8] = target: T5, Interstitial collagenase (Homo sapiens) (UniProt P03956); assay: Inhibition of Matrix metalloprotease-1 at 10 uM; procedure, shortened: as §2
T5 sequence (whole entry): T3 sequence (P03956 whole entry)

Interstitial collagenase [9] = target: T3, Interstitial collagenase; assay: Inhibition of Matrix metalloprotease-1; procedure, shortened: as §1
[10] = target: T1, Matrix metalloproteinase-9; assay: Inhibition of Matrix metalloprotease-9; procedure, shortened: as §1
Collagenase 3 [11] = target: T4, Collagenase 3; assay: Inhibition of Matrix metalloprotease-13
Mus musculus [12] = assay: Compound was tested in vivo for inhibition using dialysis implant, value expressed relative to activity of CGS-27023 at dose 25 mg/kg(po)(53 +/- 4); format: functional; procedure, shortened: as §3
Mus musculus [13] = assay: Compound was tested in vivo for inhibition using dialysis implant, values expressed relative to activity of CGS-27023 at dose 25 mg/kg(po)(68 +/-3); format: functional; procedure, shortened: as §3
[14] = target: T1, Matrix metalloproteinase-9; assay: Inhibition of Matrix metalloprotease-9 at 10 uM; procedure, shortened: as §2
Mus musculus [15] = assay: Compound was tested in vivo for inhibition using dialysis implant, values expressed relative to activity of CGS-27023 at dose 25 mg/kg(po)(60 +/-4); format: functional; procedure, shortened: as §3
Mus musculus [16] = assay: Compound was tested in vivo for inhibition using dialysis implant, value expressed relative to activity of CGS-27023 at dose 25 mg/kg(po)(53 +/-4); format: functional; procedure, shortened: as §3
Mus musculus [17] = assay: Compound was tested in vivo for inhibition using dialysis implant data, value expressed relative to activity of CGS-27023 at dose 25 mg/kg(po)(67 +/-3); format: functional; procedure, shortened: as §3
[18] = target: T2, Disintegrin and metalloproteinase domain-containing protein 17; assay: Inhibition of Tumor necrosis factor alpha converting enzyme at 10 uM
Mus musculus [19] = assay: Compound was tested in vivo for inhibition using dialysis implant, value expressed relative to activity of CGS-27023 at dose 25 mg/kg (p.o.) (66+/-4); format: functional; settings: route oral; procedure, shortened: as §3
Mus musculus [20] = assay: Compound was tested in vivo for inhibition using dialysis implant, value expressed relative to activity of CGS-27023 at dose 25 mg/kg(po) (77+/-3); format: functional; procedure, shortened: as §3

T1 sequence (P14780 whole entry): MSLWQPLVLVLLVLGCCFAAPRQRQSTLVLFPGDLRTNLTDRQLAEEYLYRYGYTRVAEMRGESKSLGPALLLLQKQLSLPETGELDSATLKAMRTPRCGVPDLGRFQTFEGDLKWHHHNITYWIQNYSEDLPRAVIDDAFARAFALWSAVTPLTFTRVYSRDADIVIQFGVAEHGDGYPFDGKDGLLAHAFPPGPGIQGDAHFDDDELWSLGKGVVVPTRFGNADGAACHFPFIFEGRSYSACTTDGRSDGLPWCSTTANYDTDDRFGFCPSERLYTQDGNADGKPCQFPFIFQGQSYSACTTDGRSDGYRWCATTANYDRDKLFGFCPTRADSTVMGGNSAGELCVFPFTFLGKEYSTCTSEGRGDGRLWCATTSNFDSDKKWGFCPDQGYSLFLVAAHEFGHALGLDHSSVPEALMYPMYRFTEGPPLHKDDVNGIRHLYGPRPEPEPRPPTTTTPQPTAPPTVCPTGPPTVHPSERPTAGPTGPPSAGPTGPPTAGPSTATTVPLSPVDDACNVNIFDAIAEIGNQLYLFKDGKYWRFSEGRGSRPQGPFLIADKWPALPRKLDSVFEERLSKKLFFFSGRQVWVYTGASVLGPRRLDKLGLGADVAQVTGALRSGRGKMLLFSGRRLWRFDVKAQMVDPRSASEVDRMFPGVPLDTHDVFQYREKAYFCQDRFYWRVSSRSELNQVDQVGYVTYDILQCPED

Structure (SMILES): COc1ccc(S(=O)(=O)C(CC=C(C)C)(CC=C(C)C)C(=O)NO)cc1
- IC50 [1]: 0.0005 µM

Structure (SMILES): CCCCCCCC[C@@](Cc1cccnc1)(C(=O)NO)S(=O)(=O)c1ccc(OC)cc1
- IC50 [2]: 0.669 µM

Structure (SMILES): CC(Cc1ccccc1)(C(=O)NO)S(=O)(=O)c1cccs1 (centres undefined)
- IC50 (Interstitial collagenase [3]): 0.049 µM
- IC50 [1]: 0.049 µM
- IC50 (Collagenase 3 [4]): 0.037 µM
- inhibition [5]: 20%

Structure (SMILES): COc1ccc(S(=O)(=O)C(C)(Cc2ccc(OCCCN3CCN(c4cccc(Cl)c4)CC3)cc2)C(=O)NO)cc1 (centres undefined)
- IC50 [1]: 0.007 µM
- inhibition [5]: 40%
- inhibition in vivo at 25 mg/kg (Mus musculus [6]): 72%

Structure (SMILES): COc1ccc(S(=O)(=O)C(C)(Cc2ccc(OCCN3CCCCCC3)cc2)C(=O)NO)cc1 (centres undefined)
- inhibition in vivo at 25 mg/kg (Mus musculus [7]): 65%
- inhibition in vivo at 25 mg/kg (Rattus norvegicus): 67%
- inhibition [5]: 29%

Structure (SMILES): CCCCCCCCS(=O)(=O)C(C)(Cc1ccc(OCCN2CCCCC2)cc1)C(=O)NO (centres undefined)
- IC50 (Interstitial collagenase [3]): 0.01 µM
- IC50 [1]: 0.023 µM
- IC50 (Collagenase 3 [4]): 0.055 µM
- inhibition [5]: 65%

Structure (SMILES): C#CCC(CC#C)(C(=O)NO)S(=O)(=O)c1ccc(OC)cc1
- inhibition [5]: 20%

Structure (SMILES): COc1ccc(CS(=O)(=O)C(C)(Cc2ccccc2)C(=O)NO)cc1 (centres undefined)
- IC50 (Interstitial collagenase [3]): 0.01 µM
- inhibition [5]: 3%

Structure (SMILES): CC(C)=CCC(CC=C(C)C)(C(=O)NO)S(=O)(=O)c1ccc(C)cc1
- IC50 (Collagenase 3 [4]): 0.006 µM
- inhibition [5]: 36%

Structure (SMILES): CCCC(CCC)(C(=O)NO)S(=O)(=O)c1ccc(OC)cc1
- inhibition [8]: 30%
- inhibition [5]: 24%

Structure (SMILES): CCCCCCCCCCCCC(C(=O)NO)S(=O)(=O)c1ccc(OC)cc1 (centres undefined)
- inhibition [8]: 18%

Structure (SMILES): COc1ccc(S(=O)(=O)C(C)(C/C=C/c2ccccc2)C(=O)NO)cc1 (centres undefined)
- IC50 (Interstitial collagenase [3]): 0.299 µM
- IC50 [1]: 0.016 µM
- IC50 (Collagenase 3 [4]): 0.012 µM
- inhibition [5]: 65%

Structure (SMILES): CCOc1ccc(S(=O)(=O)C(C)(Cc2ccc(OCCN(CC)CC)cc2)C(=O)NO)cc1 (centres undefined)
- IC50 (Interstitial collagenase [9]): 0.627 µM
- IC50 [10]: 0.011 µM
- IC50 (Collagenase 3 [11]): 0.016 µM
- inhibition in vivo at 25 mg/kg (Mus musculus [12]): 74%

Structure (SMILES): CCCCC(C(=O)NO)S(=O)(=O)c1ccc(OC)cc1 (centres undefined)
- inhibition [8]: 8%
- inhibition [5]: 54%

Structure (SMILES): COc1ccc(S(=O)(=O)[C@](C)(Cc2ccc(OCCN3CCCCC3)cc2)C(=O)NO)cc1 (stereo in doubt; form 2)
- IC50 (Interstitial collagenase [3]): 0.154 µM
- IC50 [1]: 0.005 µM
- inhibition in vivo at 25 mg/kg (Mus musculus [13]): 69%

Structure (SMILES): COc1ccc(S(=O)(=O)C(C)(Cc2ccccc2)C(=O)NO)cc1 (centres undefined)
- inhibition [5]: 15%

Structure (SMILES): CCCC[C@@](Cc1cccnc1)(C(=O)NO)S(=O)(=O)c1ccc(OC)cc1
- inhibition [14]: 88%
- IC50 [2]: 0.764 µM

Structure (SMILES): C#CCC(Cc1cccnc1)(C(=O)NO)S(=O)(=O)c1ccc(OC)cc1 (centres undefined)
- IC50 (Collagenase 3 [4]): 0.032 µM
- inhibition [5]: 23%

Structure (SMILES): COc1ccc(S(=O)(=O)C(CCC(C)C)(Cc2cccnc2)C(=O)NO)cc1 (centres undefined)
- inhibition [5]: 41%

Structure (SMILES): COc1ccc(S(=O)(=O)C(C)(Cc2ccc(-c3ccccc3)cc2)C(=O)NO)cc1 (centres undefined)
- inhibition [5]: 17%

Structure (SMILES): CCN(CC)COc1ccc(CC(C)(C(=O)NO)S(=O)(=O)c2ccc(-c3ccco3)cc2)cc1 (centres undefined)
- IC50 (Interstitial collagenase [3]): 0.014 µM
- IC50 [1]: 0.004 µM
- IC50 (Collagenase 3 [4]): 0.002 µM
- inhibition [5]: 45%

Structure (SMILES): CC(Cc1ccc(OCCN2CCCCC2)cc1)(C(=O)NO)S(=O)(=O)c1cccs1 (centres undefined)
- IC50 (Interstitial collagenase [3]): 0.099 µM
- IC50 [1]: 0.079 µM
- IC50 (Collagenase 3 [4]): 0.085 µM
- inhibition [5]: 51%

Structure (SMILES): COc1ccc(S(=O)(=O)C(C)(Cc2ccc3ccccc3c2)C(=O)NO)cc1 (centres undefined)
- IC50 [1]: 0.008 µM

Structure (SMILES): COc1ccc(S(=O)(=O)C(C(=O)NO)C(C)C)cc1 (centres undefined)
- inhibition [14]: 27%
- inhibition [5]: 52%

Structure (SMILES): COc1ccc(S(=O)(=O)C(Cc2cccnc2)(CC(C)C)C(=O)NO)cc1 (centres undefined)
- IC50 (Interstitial collagenase [3]): 1 µM
- inhibition [5]: 42%

Structure (SMILES): COc1ccc(S(=O)(=O)[C@](C)(Cc2ccc(OCCN3CCCCC3)cc2)C(=O)NO)cc1 (stereo in doubt; form 1)
- IC50 (Interstitial collagenase [3]): 2.53 µM
- IC50 [1]: 0.112 µM
- inhibition in vivo at 25 mg/kg (Mus musculus [15]): 15%

Structure (SMILES): C=CCC(CC=C)(C(=O)NO)S(=O)(=O)c1ccc(OC)cc1
- inhibition [5]: 7%

Structure (SMILES): CCCCOc1ccc(S(=O)(=O)C(C)(Cc2ccc(OCCN3CCCCC3)cc2)C(=O)NO)cc1 (centres undefined)
- IC50 [1]: 0.003 µM
- inhibition in vivo at 25 mg/kg (Mus musculus [16]): 64%
- inhibition [5]: 30%

Structure (SMILES): COc1ccc(S(=O)(=O)C(C)(Cc2cccnc2)C(=O)NO)cc1 (centres undefined)
- inhibition [5]: 17%

Structure (SMILES): COc1ccc(S(=O)(=O)C(Cc2ccccc2)C(=O)NO)cc1 (centres undefined)
- IC50 (Collagenase 3 [4]): 0.1 µM

Structure (SMILES): CCCCCCCCS(=O)(=O)C(C)(Cc1ccccc1)C(=O)NO (centres undefined)
- inhibition [5]: 1%

Structure (SMILES): COc1ccc(S(=O)(=O)C(C)(Cc2ccc(OCCN3CCOCC3)cc2)C(=O)NO)cc1 (centres undefined)
- IC50 (Interstitial collagenase [3]): 0.413 µM
- IC50 [1]: 0.021 µM
- inhibition in vivo at 25 mg/kg (Mus musculus [17]): 48%
- inhibition [5]: 47%

Structure (SMILES): COc1ccc(S(=O)(=O)C(C)(Cc2ccc(OCCN(C(C)C)C(C)C)cc2)C(=O)NO)cc1 (centres undefined)
- inhibition [18]: 31%

Structure (SMILES): CCN(CC)CCOc1ccc(CC(C)(C(=O)NO)S(=O)(=O)c2ccc(OC)cc2)cc1 (centres undefined)
- IC50 [1]: 0.013 µM
- IC50 (Collagenase 3 [4]): 0.015 µM
- inhibition in vivo at 25 mg/kg (Mus musculus [19]): 68%
- inhibition [5]: 39%

Structure (SMILES): COc1ccc(S(=O)(=O)C(C)(Cc2ccc(OCCN3CCCCC3)cc2)C(=O)NO)cc1 (centres undefined)
- inhibition in vivo at 25 mg/kg (Mus musculus [20]): 78%
- inhibition in vivo at 25 mg/kg (Rattus norvegicus): 69%
- inhibition [5]: 41%
